Values after ≈ are worked out from the molar mass of the structure shown. Active and inactive are the calls of the source. The calls are words filed in the database; no cut-off is given here.
Key:
Rattus norvegicus [1] = assay: Antiinflammatory activity in nasally dosed Sprague-Dawley rat assessed as inhibition of LPS-induced bronchoalveolar lavage neutrophils measured as lung concentration administered as […]; assay type: functional
Summary of the method: (§1)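 ED80 was derived from the nose-only nebulized-solution dose response in rats dosed 30 min before LPS challenge, with neutrophilia as the readout. ED80 is given as nebulizer concentration, as the matching terminal total lung concentration, and as lung deposited dose estimated from measured filter sample and terminal lung levels.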

[2] = Half life in rat at 1 mg/kg, iv; assay type: ADME, organism-based; parameters: dose 1 mg/kg, route intravenous; conditions: in vivo
Summary of the method: (§2)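 Rat pharmacokinetics were run at 1 mg/kg, given iv or by intratracheal instillation, with 2−3 animals per study.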

[3] = molecular target: Voltage-gated inwardly rectifying potassium channel KCNH2 (Homo sapiens, UniProt Q12809); assay: Inhibition of human ERG
[4] = Half life in dog; assay type: ADME, organism-based, Canis lupus familiaris; conditions: in vivo
Rattus norvegicus [5] = assay: Antiinflammatory activity in Sprague-Dawley rat assessed as inhibition of LPS-induced bronchoalveolar lavage neutrophils measured as terminal lung concentration at 0.1 mg/ml, inhalation administered as nebulized suspension; assay type: functional
Summary of the method: (§3)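 Rats were given the compound as an aqueous nebulized aerosol by nose-only inhalation 30 min before LPS challenge. Dose is expressed as mg/mL nebulizer concentration. Lung neutrophilia was the readout, and terminal lung concentration (nM) was measured. Groups held 8−10 animals per treatment.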

[6] = molecular target: T1, 3',5'-cyclic-AMP phosphodiesterase 4B (Homo sapiens, UniProt Q07343); assay: Inhibition of human recombinant PDE4B at high-affinity rolipram binding site
Rattus norvegicus [7] = assay: Antiinflammatory activity in nasally dosed Sprague-Dawley rat assessed as inhibition of LPS-induced bronchoalveolar lavage neutrophils measured as nebulizer concentration administered as […]; assay type: functional; summary of the method: as §1
Rattus norvegicus [8] = assay: Antiinflammatory activity in Sprague-Dawley rat assessed as inhibition of LPS-induced bronchoalveolar lavage neutrophils measured as terminal lung concentration at 0.01 mg/ml, inhalation administered as nebulized suspension; assay type: functional; summary of the method: as §3
[9] = Volume of distribution at steady state in dog; assay type: ADME, organism-based, Canis lupus familiaris; conditions: in vivo, read-out: Vdss
Rattus norvegicus [10] = assay: Antiinflammatory activity in nasally dosed Sprague-Dawley rat assessed as inhibition of LPS-induced bronchoalveolar lavage neutrophils measured as lung deposited dose administered as […]; assay type: functional; summary of the method: as §1
Blood [11] = assay: Antiinflammatory activity in human whole blood assessed as inhibition of LPS-induced TNFalpha production after 20 hrs by ELISA; assay type: functional, tissue-based
Rattus norvegicus [12] = assay: Antiinflammatory activity in Sprague-Dawley rat assessed as inhibition of LPS-induced bronchoalveolar lavage neutrophils measured as terminal lung concentration at 0.1 mg/ml, inhalation administered as […] treated 12 hrs before LPS; assay type: functional
Summary of the method: (§4)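 Duration protocol: rats received a nose-only inhalation of nebulized aqueous compound solution 12 h before LPS challenge. Dose is expressed as mg/mL nebulizer concentration. Readout was LPS-induced pulmonary neutrophilia, with terminal lung concentration (nM) measured. Groups held 8−10 animals per treatment.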

[13] = molecular target: 3',5'-cyclic-AMP phosphodiesterase 4A (Homo sapiens, UniProt P27815); assay: Inhibition of human PDE4A1A using [3H]cAMP by packard topcount scintillation counting analysis
[14] = Clearance in dog; assay type: ADME, organism-based, Canis lupus familiaris; conditions: in vivo
[15] = Clearance in rat at 1 mg/kg, iv; assay type: ADME, organism-based; parameters: dose 1 mg/kg, route intravenous; conditions: in vivo; summary of the method: as §2
[16] = Lipophilicity, log K of the compound; assay type: physicochemical; conditions: octanol/water
Rattus norvegicus [17] = assay: Antiinflammatory activity in Sprague-Dawley rat assessed as inhibition of LPS-induced bronchoalveolar lavage neutrophils measured as terminal lung concentration at 0.003 mg/ml, inhalation administered as nebulized suspension; assay type: functional; summary of the method: as §3
[18] = molecular target: T1, 3',5'-cyclic-AMP phosphodiesterase 4B; assay: Inhibition of human recombinant PDE4B using [3H]cAMP by packard topcount scintillation counting analysis
Rattus norvegicus [19] = assay: Antiinflammatory activity in Sprague-Dawley rat assessed as inhibition of LPS-induced bronchoalveolar lavage neutrophils measured as terminal lung concentration at 0.03 mg/ml, inhalation administered as […] treated 12 hrs before LPS; assay type: functional; summary of the method: as §4
[20] = Volume of distribution at steady state in rat at 1 mg/kg, iv; assay type: ADME, organism-based; parameters: dose 1 mg/kg, route intravenous; conditions: in vivo, read-out: Vdss
[21] = Lipophilicity, log D of the compound; assay type: physicochemical; conditions: octanol/water
[22] = Intrinsic clearance in human liver microsomes; assay type: ADME; conditions: read-out: CLH
[23] = molecular target: 3',5'-cyclic-AMP phosphodiesterase 4D (Homo sapiens, UniProt Q08499); assay: Inhibition of human PDE4D using [3H]cAMP by packard topcount scintillation counting analysis
[24] = Fraction unbound in rat plasma; assay type: ADME, cell-free
[25] = Apparent volume of distribution in dog; assay type: ADME, organism-based, Canis lupus familiaris; conditions: in vivo, read-out: Vz/F
Rattus norvegicus [26] = assay: Antiinflammatory activity in Sprague-Dawley rat assessed as inhibition of LPS-induced bronchoalveolar lavage neutrophils measured as terminal lung concentration at 0.3 mg/ml, inhalation administered as nebulized suspension treated 12 hrs before LPS; assay type: functional; conditions: in the assay text read “nebulized solution” for “nebulized suspension”; summary of the method: as §4
[27] = Half life in rat at 1 mg/kg, it; assay type: ADME, organism-based; parameters: dose 1 mg/kg, route endotracheal; conditions: in vivo, inhaled or intranasal; summary of the method: as §2
Rattus norvegicus [28] = assay: Apparent volume of distribution in rat at 1 mg/kg, iv; assay type: ADME, organism-based; parameters: dose 1 mg/kg, route intravenous; conditions: in vivo; summary of the method: as §2
[29] = Oral bioavailability in dog; assay type: ADME, organism-based, Canis lupus familiaris; conditions: in vivo
[30] = Fraction unbound in human plasma; assay type: ADME, cell-free
PBMC = assay: Antiinflammatory activity in human PBMC assessed as inhibition of LPS-induced TNFalpha production after 20 hrs by fluorescence linked immunosorbant assay; assay type: functional, cell-based
[31] = molecular target: T2, 3',5'-cyclic-AMP phosphodiesterase 4B (Rattus norvegicus, UniProt P14646)
T2 sequence (P14646 whole entry): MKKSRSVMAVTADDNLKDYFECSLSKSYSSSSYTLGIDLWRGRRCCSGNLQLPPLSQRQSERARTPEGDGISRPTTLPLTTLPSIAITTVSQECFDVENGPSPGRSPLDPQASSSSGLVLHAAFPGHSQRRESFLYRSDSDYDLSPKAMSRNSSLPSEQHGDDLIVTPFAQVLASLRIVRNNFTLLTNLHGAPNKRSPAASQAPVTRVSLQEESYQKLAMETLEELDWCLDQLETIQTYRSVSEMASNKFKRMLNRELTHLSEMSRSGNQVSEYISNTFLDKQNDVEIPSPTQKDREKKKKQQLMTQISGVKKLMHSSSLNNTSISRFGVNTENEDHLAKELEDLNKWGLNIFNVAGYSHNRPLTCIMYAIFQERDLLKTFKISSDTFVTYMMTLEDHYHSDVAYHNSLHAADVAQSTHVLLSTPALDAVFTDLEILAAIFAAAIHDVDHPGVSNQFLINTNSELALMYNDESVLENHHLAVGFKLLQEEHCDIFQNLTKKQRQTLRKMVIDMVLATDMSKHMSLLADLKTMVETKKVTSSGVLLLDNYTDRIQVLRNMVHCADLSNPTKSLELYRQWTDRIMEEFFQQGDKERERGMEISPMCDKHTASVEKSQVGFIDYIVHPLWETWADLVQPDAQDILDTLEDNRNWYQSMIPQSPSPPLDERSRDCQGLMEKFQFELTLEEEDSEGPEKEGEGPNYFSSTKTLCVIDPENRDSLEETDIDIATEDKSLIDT

Rattus norvegicus [32] = assay: Antiinflammatory activity in Sprague-Dawley rat assessed as inhibition of LPS-induced bronchoalveolar lavage neutrophils measured as terminal lung concentration at 0.03 mg/ml, inhalation administered as nebulized suspension; assay type: functional; summary of the method: as §3
[33] = Intrinsic clearance in rat hepatocytes measured per 10^6 cells; assay type: ADME, cell-based, Hepatocyte; conditions: read-out: CLH
[34] = Oral bioavailability in rat at 1 mg/kg; assay type: ADME, organism-based; conditions: in vivo
Rattus norvegicus [35] = assay: Antiinflammatory activity in Sprague-Dawley rat assessed as inhibition of LPS-induced bronchoalveolar lavage neutrophils at 0.1 mg/ml, inhalation administered as nebulized suspension; assay type: functional, organism-based; summary of the method: as §3
[36] = Aqueous solubility of the compound at pH 7.4; assay type: physicochemical; conditions: aqueous medium
Rattus norvegicus [37] = assay: Antiinflammatory activity in Sprague-Dawley rat assessed as inhibition of LPS-induced bronchoalveolar lavage neutrophils at 0.01 mg/ml, inhalation administered as nebulized suspension; assay type: functional; summary of the method: as §3
Rattus norvegicus [38] = assay: Antiinflammatory activity in Sprague-Dawley rat assessed as inhibition of LPS-induced bronchoalveolar lavage neutrophils at 0.03 mg/ml, inhalation administered as nebulized suspension; assay type: functional, organism-based; summary of the method: as §3
Blood [39] = assay: tissue or blood; conditions: Rattus norvegicus, 20 h, read-out: pIC50 (converted)
Rattus norvegicus [40] = assay: Antiinflammatory activity in Sprague-Dawley rat assessed as inhibition of LPS-induced bronchoalveolar lavage neutrophils measured as LPS duration at 0.1 mg/ml, inhalation administered as nebulized suspension; assay type: functional, organism-based; summary of the method: as §4

Chain of Voltage-gated inwardly rectifying potassium channel KCNH2 (Q12809 whole entry): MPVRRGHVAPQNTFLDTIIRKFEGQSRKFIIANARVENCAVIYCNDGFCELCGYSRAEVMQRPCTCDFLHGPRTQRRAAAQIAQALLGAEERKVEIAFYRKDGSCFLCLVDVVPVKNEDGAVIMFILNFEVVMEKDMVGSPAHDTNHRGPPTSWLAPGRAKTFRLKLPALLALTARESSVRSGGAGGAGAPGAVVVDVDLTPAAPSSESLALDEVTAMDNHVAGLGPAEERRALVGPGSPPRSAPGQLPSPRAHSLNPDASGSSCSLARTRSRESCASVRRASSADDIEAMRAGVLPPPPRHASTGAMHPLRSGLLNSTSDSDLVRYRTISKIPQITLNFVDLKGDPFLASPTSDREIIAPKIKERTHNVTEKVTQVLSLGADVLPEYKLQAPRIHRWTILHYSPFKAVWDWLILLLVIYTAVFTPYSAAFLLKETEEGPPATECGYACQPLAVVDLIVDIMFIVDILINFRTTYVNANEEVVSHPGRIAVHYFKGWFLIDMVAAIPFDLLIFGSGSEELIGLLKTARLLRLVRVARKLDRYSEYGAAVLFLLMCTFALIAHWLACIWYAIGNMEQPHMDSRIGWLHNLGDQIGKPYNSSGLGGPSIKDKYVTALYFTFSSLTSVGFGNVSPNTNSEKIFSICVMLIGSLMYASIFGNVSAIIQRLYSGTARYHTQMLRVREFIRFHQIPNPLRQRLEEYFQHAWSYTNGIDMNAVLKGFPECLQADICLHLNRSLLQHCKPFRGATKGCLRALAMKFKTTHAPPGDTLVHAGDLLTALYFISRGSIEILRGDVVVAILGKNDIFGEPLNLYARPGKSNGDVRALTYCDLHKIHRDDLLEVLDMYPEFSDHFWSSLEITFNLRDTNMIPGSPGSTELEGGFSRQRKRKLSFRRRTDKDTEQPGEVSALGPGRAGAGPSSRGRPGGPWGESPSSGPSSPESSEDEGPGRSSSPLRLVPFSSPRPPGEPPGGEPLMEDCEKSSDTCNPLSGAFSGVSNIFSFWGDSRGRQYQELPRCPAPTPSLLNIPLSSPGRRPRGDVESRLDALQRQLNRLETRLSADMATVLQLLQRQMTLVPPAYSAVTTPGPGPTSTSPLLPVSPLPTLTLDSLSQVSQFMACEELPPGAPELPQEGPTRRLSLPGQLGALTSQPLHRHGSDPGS
Chain of 3',5'-cyclic-AMP phosphodiesterase 4A (P27815 whole entry): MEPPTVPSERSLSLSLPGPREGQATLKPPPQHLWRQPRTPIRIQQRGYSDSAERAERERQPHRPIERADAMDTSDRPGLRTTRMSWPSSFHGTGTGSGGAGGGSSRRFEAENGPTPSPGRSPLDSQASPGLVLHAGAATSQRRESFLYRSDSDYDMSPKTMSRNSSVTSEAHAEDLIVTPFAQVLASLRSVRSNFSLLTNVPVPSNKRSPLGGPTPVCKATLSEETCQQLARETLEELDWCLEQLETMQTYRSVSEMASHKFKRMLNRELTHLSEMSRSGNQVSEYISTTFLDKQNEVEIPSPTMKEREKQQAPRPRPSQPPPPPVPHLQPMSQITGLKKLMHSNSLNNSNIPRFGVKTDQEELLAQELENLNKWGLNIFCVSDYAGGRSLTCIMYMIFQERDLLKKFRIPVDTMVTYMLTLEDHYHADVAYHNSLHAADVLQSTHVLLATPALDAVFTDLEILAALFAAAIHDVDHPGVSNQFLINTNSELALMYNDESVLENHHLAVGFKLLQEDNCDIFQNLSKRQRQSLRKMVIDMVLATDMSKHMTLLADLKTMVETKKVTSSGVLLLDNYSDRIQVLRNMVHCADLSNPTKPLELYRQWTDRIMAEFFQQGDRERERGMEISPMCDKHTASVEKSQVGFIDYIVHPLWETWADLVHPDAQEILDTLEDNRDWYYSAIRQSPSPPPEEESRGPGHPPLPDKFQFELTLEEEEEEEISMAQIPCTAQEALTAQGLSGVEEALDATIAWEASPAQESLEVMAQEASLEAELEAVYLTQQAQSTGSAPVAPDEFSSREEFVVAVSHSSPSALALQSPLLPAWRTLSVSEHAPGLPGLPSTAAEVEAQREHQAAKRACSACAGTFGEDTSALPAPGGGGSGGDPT
T1 sequence (Q07343 whole entry): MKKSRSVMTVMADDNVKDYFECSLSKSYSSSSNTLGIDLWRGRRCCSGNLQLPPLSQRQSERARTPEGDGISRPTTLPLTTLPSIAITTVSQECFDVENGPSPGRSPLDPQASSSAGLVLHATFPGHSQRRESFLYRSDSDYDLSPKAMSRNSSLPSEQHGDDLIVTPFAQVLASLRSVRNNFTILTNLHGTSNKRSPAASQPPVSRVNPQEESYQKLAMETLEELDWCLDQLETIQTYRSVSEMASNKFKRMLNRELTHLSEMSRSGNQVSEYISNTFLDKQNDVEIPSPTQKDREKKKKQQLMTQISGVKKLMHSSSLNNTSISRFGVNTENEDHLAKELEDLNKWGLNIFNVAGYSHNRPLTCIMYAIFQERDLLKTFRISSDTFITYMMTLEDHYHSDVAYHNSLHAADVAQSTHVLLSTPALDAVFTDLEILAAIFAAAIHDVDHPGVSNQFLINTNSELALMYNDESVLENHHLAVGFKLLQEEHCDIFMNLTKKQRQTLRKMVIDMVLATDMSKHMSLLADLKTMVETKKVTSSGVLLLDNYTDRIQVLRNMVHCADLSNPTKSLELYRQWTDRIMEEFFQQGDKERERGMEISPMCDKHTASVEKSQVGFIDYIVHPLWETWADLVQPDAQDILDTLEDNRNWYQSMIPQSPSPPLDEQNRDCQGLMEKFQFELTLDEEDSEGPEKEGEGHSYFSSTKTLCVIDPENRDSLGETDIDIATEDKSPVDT
Chain of 3',5'-cyclic-AMP phosphodiesterase 4D (Q08499 whole entry): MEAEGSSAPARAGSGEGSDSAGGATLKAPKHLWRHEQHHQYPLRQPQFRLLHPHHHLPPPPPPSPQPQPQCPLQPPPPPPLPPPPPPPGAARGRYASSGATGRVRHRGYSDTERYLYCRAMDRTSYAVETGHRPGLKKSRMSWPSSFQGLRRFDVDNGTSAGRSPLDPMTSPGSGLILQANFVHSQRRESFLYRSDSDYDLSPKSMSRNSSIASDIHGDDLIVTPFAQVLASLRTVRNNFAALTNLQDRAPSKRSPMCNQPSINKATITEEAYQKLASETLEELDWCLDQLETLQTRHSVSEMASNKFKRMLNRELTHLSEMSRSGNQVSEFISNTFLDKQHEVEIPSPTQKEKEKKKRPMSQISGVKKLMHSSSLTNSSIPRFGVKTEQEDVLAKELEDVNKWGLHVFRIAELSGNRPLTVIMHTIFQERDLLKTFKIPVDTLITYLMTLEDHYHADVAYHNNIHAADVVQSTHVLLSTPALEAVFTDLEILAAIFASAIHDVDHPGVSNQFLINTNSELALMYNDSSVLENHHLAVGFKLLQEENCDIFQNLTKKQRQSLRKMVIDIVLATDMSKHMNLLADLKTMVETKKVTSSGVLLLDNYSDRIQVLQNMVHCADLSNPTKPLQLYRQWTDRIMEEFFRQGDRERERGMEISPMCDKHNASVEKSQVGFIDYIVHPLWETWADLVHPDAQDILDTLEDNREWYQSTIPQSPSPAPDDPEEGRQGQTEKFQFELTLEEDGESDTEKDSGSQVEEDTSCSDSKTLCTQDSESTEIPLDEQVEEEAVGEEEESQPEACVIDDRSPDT

Structure (SMILES) | ED80 (Rattus norvegicus [1]) [nM] | half-life [2] [h] | IC50 [3] [nM] | half-life [4] [h] | Activity (Rattus norvegicus [5]) [nM] | ED80 (Rattus norvegicus [7]) [µg/mL] | Activity (Rattus norvegicus [8]) [nM] | Vd [9] [L/kg] | ED80 (Rattus norvegicus [10]) [µg/kg] | IC50 (Blood [11]) [nM] | Activity (Rattus norvegicus [12]) [nM] | IC50 [13] [nM] | clearance [14] [mL/min/kg] | clearance [15] [mL/min/kg] | log K [16] | Activity (Rattus norvegicus [17]) [nM] | Activity (Rattus norvegicus [19]) [nM] | Vd [20] [L/kg] | logD [21] | microsomal CLint [22] [µL/min/mg] | further results
Cc1csc(C(=O)N[C@H]2CC[C@@H](NC(=O)c3cc(F)cnc3Oc3cccc(-c4ccc(CN5C[C@@H](C)N[C@@H](C)C5)cc4CN4CCOCC4)c3)CC2)n1 | 23 | 7 | 20000 | 15 | 90 | 20 (≈ 26.5 µM) | 12 | 26 | 0.2 | 0.316 | 22 | < 10 | 34 | 44 | 1.32 | 2 | 7 | 18 | 1.9 | > 150 | IC50 [6]: < 10 nM; IC50 [18]: 0.0251 nM; IC50 [23]: 0.02 nM; fraction unbound [24]: 0.23; Vd/F [25]: 44 L/kg; Activity (Rattus norvegicus [26]): 57 nM; half-life [27]: 8 h; Vz/F (Rattus norvegicus [28]): 27 L/kg; bioavailability [29]: 16%; fraction unbound [30]: 0.045; IC50 (PBMC): 0.02 nM; IC50 [31]: 0.02 nM; Activity (Rattus norvegicus [32]): 30 nM; hepatocyte CLint [33]: 10 µL/min/1e6 cells
Cc1ccc(O)c(C(=O)N[C@H]2CC[C@@H](NC(=O)c3cc(F)cnc3Oc3cccc(-c4ccc(CN5C[C@@H](C)N[C@@H](C)C5)cc4CN4CCOCC4)c3)CC2)c1 | 78 | 7 | 6310 | 15 | 123 | 60 (≈ 78.4 µM) | 26 | 13 | 0.6 | 12.6 | 14 | < 10 | 19 | 50 | 1.88 | 9 | 5 | 16 | 2.8 | 78 | bioavailability [34]: < 16%; inhibition (Rattus norvegicus [35]): Active; solubility [36]: 213 µM (≈ 163 µg/mL); fraction unbound [24]: 0.083; Vd/F [25]: 25 L/kg; Activity (Rattus norvegicus [26]): 33 nM; inhibition (Rattus norvegicus [37]): Active; half-life [27]: 9 h; Vz/F (Rattus norvegicus [28]): 30 L/kg; inhibition (Rattus norvegicus [38]): Active; IC50 (Blood [39]): 0.501 nM; bioavailability [29]: 6%; fraction unbound [30]: 0.013; IC50 (PBMC): 0.0398 nM; IC50 [31]: 0.0251 nM; inhibition (Rattus norvegicus [40]): Active; Activity (Rattus norvegicus [32]): 88 nM; hepatocyte CLint [33]: 13 µL/min/1e6 cells

— ChEMBL document CHEMBL3286180, “Efficacious inhaled PDE4 inhibitors with low emetic potential and long duration of action for the treatment of COPD” (J Med Chem, 2014)
